CYP2C19 activ – activators of human cytochrome P450 2C19. P33261. recombinant CYP2C19, luciferin-H EGE luminescence; active compounds read high; 0 = fully inhibited enzyme, 1 = untreated enzyme. activation factor at 5 µM. 96,000 tested, under 10 active;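 active = activation factor of at least 2 at 5 µM in the primary screen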
Target sequence (P33261 whole entry, looked up): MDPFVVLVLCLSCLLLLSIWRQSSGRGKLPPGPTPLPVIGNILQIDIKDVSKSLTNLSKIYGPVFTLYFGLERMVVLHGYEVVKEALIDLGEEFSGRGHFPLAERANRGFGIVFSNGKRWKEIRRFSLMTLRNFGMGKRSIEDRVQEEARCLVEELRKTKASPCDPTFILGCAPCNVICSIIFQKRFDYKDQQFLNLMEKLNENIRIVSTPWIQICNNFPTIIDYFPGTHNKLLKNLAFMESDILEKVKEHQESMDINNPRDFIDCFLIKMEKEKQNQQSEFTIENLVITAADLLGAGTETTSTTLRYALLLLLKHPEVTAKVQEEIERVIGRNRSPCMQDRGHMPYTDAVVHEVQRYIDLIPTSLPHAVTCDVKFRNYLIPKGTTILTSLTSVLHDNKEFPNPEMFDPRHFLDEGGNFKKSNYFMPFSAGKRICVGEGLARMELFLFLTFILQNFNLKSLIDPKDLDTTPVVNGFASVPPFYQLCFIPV
CYP2C9 inhib – inhibitors of human CYP2C9; CYP2C9 Supersomes, luciferin-H conversion, luminescence; hit rate 20% among 96,000; P11712; inhibition, % at 5 µM;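 active = blocking of liver enzyme CYP2C9 beyond about 50% at 5 µM, limit read from the data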
Ecoli WT expand – blocks growth of wild type E. coli BW25113. OD600 absorbance. growth inhibition, % at 100 µM. hit rate 0.15% among 98,000;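 active = growth inhibition above about 50% at one test dose, limit read from the data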;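 also: growth measured after 20 h incubation at 37 °C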
CYP2C9 act – increases human cytochrome P450 2C9 activity; hit rate 1.4% among 96,000; recombinant CYP2C9, luciferin-H conversion, luminescence; active compounds read high; factor 1 = untreated enzyme, 0 = blocked; activation factor at 5 µM;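 active = activation factor of 2 or more for CYP2C9 at a 5 µM dose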
tolC growth inh – growth inhibitors of E. coli BW25113 tolC mutant; OD615; growth inhibition, % at 10 µM (by protocol); hit rate 2.2% among 65,000; AID 573;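 active = growth inhibition at or above a cutoff equal to the mean over every tested compound plus 3 SD, cut at about 60% in these data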;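 also: growth measured after 20 h incubation at 37 °C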
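Assay system: tolC-deleted E. coli BW25113. Medium: kanamycin-containing LB broth (50 µg/mL). Dosing: 10 µM final, single dose. Timing: bacterial growth with compound for 20 h at 37 °C. Detection: A615 absorbance measurement. Read-out basis: growth inhibition in percent.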
CYP2C19 inh – inhibitors of human CYP2C19; hit rate 21% among 96,000; P33261; CYP2C19 Supersomes, luciferin-H EGE luminescence, 30 min; AID 778; inhibition, % at 5 µM;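 active = CYP2C19 inhibition above a set limit at 5 µM in the primary screen, cut at about 50% in these data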
Numbers stand for hits; - = inactive; . = not tested or not shown. Shown are actives, neighbours in structure and some others; about 29% of the full set was active somewhere.

SMILES | CYP2C19 activ | CYP2C9 inhib | Ecoli WT expand | CYP2C9 act | tolC growth inh | CYP2C19 inh
Cc1ccc(-c2nnc3ccc(SCC(=O)Nc4cc(C)on4)nn23)cc1 | - | 50 | - | - | - | -
CON(C)c1nc(NCC(C)C)nc(OCC#N)n1 | - | - | - | - | . | -
CN(c1ncc(C(F)(F)F)cc1Cl)n1cc(C(N)=O)c2ccccc2c1=O | - | 83 | - | - | . | 57
O=C1C2ON(c3ccccc3)C(c3ccncc3)C2C(=O)N1c1ccc(N2CCOCC2)cc1 (stereo not given) | - | - | - | - | - | -
O=[N+]([O-])c1ccc(Oc2cccc(F)c2)c2ccncc12 | - | 83 | - | - | . | 85
CCOC(=O)C1=C(C)OC(N)=C(C#N)C1c1ccc(O)c(OC)c1 (stereo not given) | - | - | - | - | . | -
CCCC(=O)Nc1ccc(C(=O)NNC(=O)c2ccccc2Br)cc1 | - | - | - | - | . | -
Cn1c(COc2ccccc2)nnc1SCC(=O)c1cccc([N+](=O)[O-])c1 | - | - | - | - | . | -
CCCN(CCC)C(=O)Cn1c(=O)n(CCC(=O)NCCc2ccccc2)c(=O)c2ccccc21 | - | 72.3 | - | - | . | -
O=C(Nc1cccc(O)c1)c1cc(-c2ccco2)on1 | - | - | - | 2 | . | -
CC(CCc1ccccc1)NC(=O)c1cccnc1 (stereo not given) | - | - | - | - | - | -
O=C(NCc1ccccc1)c1cccnc1N1CCOCC1 | . | . | - | . | - | .
O=C(OCc1nnc(-c2ccccc2)o1)c1ccc2c(c1)OCO2 | - | 81 | - | - | - | 65
COc1ccc(-n2c(SCC(=O)Nc3nccs3)nc3sc4c(c3c2=O)CCN(C)C4)cc1 | - | - | - | - | - | -
Cc1nc(NC(=O)CN(C)S(=O)(=O)c2ccc(Br)cc2)sc1C | - | 67 | - | - | . | 94
COc1ccc(-c2oc(NC(=O)CCl)c(C#N)c2-c2ccc(OC)cc2)cc1 | - | 96 | - | - | . | 54
CCOC(=O)N1CCN(C(=O)c2cn(CCOC)c(=O)c3c2c2ccccc2n3C)CC1 | - | - | - | - | - | -
O=c1cc(CN2CCN(CCO)CC2)c2cc3c(cc2o1)CCC3 | - | - | - | - | - | -
COc1ccccc1N1CCN(C(=O)CSc2nc3ccccc3o2)CC1 | - | - | - | - | . | 64
CCOC(=O)COc1ccc(S(=O)(=O)NCc2ccco2)cc1 | - | - | - | - | - | 73
COc1ccc(C2c3sc(=O)[nH]c3SC3C4CCC(C4)C23)cc1 (stereo not given) | - | - | - | - | 100.0 | 55.9
Cc1ccc(C)c(N2CCN(c3cc(C)nc4nnnn34)CC2)c1 | . | . | . | . | - | .
Cc1c(NS(=O)(=O)c2ccc3c(c2)OCCO3)cccc1-c1nc2cccnc2s1 | - | 83 | - | - | . | 100
CC(C)Cc1nnc(NC(=O)CCN2C(=O)c3ccccc3C2=O)s1 | - | - | - | - | - | -
COc1ccc(Oc2coc3c(CN4CCOCC4)c(O)ccc3c2=O)cc1 | - | - | - | - | . | -
SMILES | CYP2C19 activ | CYP2C9 inhib | Ecoli WT expand | CYP2C9 act | tolC growth inh | CYP2C19 inh
O=C1C=C(Nc2ccccc2O)c2ccccc2C1=O | - | - | - | - | . | -
CN(C)C(=O)c1ccc(COc2ccccc2Br)o1 | - | - | - | - | - | 83
COc1cc(C2NC(=O)C(C#N)=C(S)N2c2ccc(C)cc2)ccc1OC(C)C (stereo not given) | - | - | - | - | . | -
CC(C)(C)NC(=O)CSC(=Nc1ccc(F)cc1)NC#N | - | - | - | - | . | 72.1
CCc1ccc2[nH]c(=O)c(CN(Cc3nnnn3C3CCCC3)C3CCCCC3)cc2c1 | - | 82 | - | - | - | 76
CCN(c1ccccc1)c1ncnc2c1cnn2-c1ccccc1 | - | - | - | - | 100 | -
O=S(=O)(c1cccc2nsnc12)N1CCCC1 | . | . | - | . | - | .
COc1ccc(OC)c(-c2csc(N(Cc3ccco3)C(=O)c3cccs3)n2)c1 | - | 85 | - | - | - | 78
c1ccc(CCSc2nccn2-c2ccccc2)cc1 | - | 54 | - | - | . | 61
O=C(c1cnsn1)N1CCN(c2ccccc2)CC1 | - | - | - | - | - | -
Cc1nn(C)c(C)c1S(=O)(=O)N(CC(=O)N1CCc2ccccc21)c1ccc(C(C)C)cc1 | - | 74 | - | - | . | 59
CC(=O)Nc1ccc(S(=O)(=O)N2CCCc3ccccc32)cc1 | - | - | - | - | - | -
COc1cccc(NC(=O)N2CCOCC2)c1 | - | - | - | - | - | -
C=CCSc1nc(N)c(C(=O)Nc2ccccc2C)cc1C(N)=O | - | 66 | - | - | - | 68
O=S(=O)(c1ccccc1)c1cnn(-c2ccccc2)c1-c1ccc(Cl)cc1 | - | - | - | - | . | 55.4
CC1(C)SCC2C(=O)N3C(CSC3(C)C)C(=O)N21 (stereo not given) | - | - | - | - | - | -
CC1=C(C(=O)OCc2ccc3c(c2)OCO3)C(c2ccc(F)cc2)NC(=O)N1 (stereo not given) | - | 52 | - | - | . | -
Cc1cnc(SCCc2ccncc2)nc1C | - | - | - | - | - | 76
COC(=O)c1sc(NC(=O)C(C)C)c(C(=O)OC)c1C | - | - | - | - | - | 53
COc1ccc(S(=O)(=O)NCCC(=O)NCc2cccs2)cc1 | - | - | - | - | - | -
C[C@H](NC(=O)Nc1ccc2c(c1)OCCO2)C(=O)O | - | - | - | - | - | -
Cn1c2c(c(=O)[nH]c1=O)C(NC(=O)c1ccco1)(C(F)(F)F)C(=O)N2 (stereo not given) | - | - | - | - | - | -
COC(=O)c1c(NC(=O)CN2CCN(C(=O)c3ccco3)CC2)c2cc(C)ccc2n1C | - | - | - | - | - | -
c1ccc(-n2c(Sc3cnccn3)nnc2-c2cccs2)cc1 | - | - | - | - | - | 71.0
O=C(Nc1ccccc1)Nc1ccc(S(=O)(=O)N2CCCCC2)cc1 | - | - | - | - | 100.0 | -
CCOC(=O)c1ccc(NC(=O)CCC(=O)OC)cc1 | - | - | - | - | - | -
CCOC(=O)CN(C(=O)CSc1nnc2c(n1)[nH]c1ccc(OC)cc12)c1ccc(F)cc1 | - | - | - | - | - | -
COCCn1c(SCC(=O)NCc2ccco2)nnc1-c1c[nH]c2ccccc12 | - | - | - | - | . | -

Screens from PubChem.
